Two compounds from ChEMBL document CHEMBL4138128, “Structural design, synthesis and pharmacological evaluation of thiazoles against Trypanosoma cruzi” (Eur J Med Chem, 2017) can be followed below.

Data set [1] in a line: Safety index, ratio of compound CC50 to gentian violet CC50 for cytotoxicity against rat H9c2 cells. The data set is classed as cell-based. Put shortly:
(§1)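 H9c2 or J774 cells (1 x 10^4/well) in DMEM/10% FBS preincubated 24 h, then exposed 72 h to six concentrations (0.41 to 100 µM) in triplicate, DMSO under 1%. Viability by AlamarBlue, read after 6 h at 570/600 nm; CC50 from three independent experiments; gentian violet positive control.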

Data set [2] concerns Trypanosoma cruzi. Briefly: Antitrypanosomal activity against bloodstream trypomastigote stage of Trypanosoma cruzi Y infected in Balb/c mouse assessed as protection against mouse mortality at 25 mg/kg, po qd administered for 5 consecutive days starting from day 5 post infection measured up to 30 days post treatment. Type of data set: functional, organism-based. Put shortly:
(§2)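 Female BALB/c mice (18-22 g, 6-8 weeks) infected i.p. with 10^4 Y strain bloodstream trypomastigotes in saline; six per group. From day 5, oral dosing once daily for 5 days; vehicle saline with 20% DMSO. Parasitaemia counted as motile parasites in 5 µL tail-vein blood; reduction = (vehicle mean − treated mean)/vehicle mean × 100. Mortality followed to 30 days post-treatment.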

The test system of data set [3] is Trypanosoma cruzi. Briefly: Antitrypanosomal activity against bloodstream trypomastigote stage of Trypanosoma cruzi Y infected in Balb/c mouse assessed as reduction in blood parasitaemia at 25 mg/kg, po qd administered for 5 consecutive days starting from day 5 post infection measured on day 8 post infection relative to control. Type of data set: functional. More on the design: scale not given: the % may be the effect or the level left. The method, boiled down:
as §2

Data set [4] can be described thus: Cytotoxicity against rat H9c2 cells assessed as reduction in cell viability after 72 hrs by alamar blue assay. The data set is classed as cell-based. The method, boiled down: as §1
On the technique in general: Resazurin is reduced to fluorescent resorufin, in cell work by metabolically active cells.

Data set [5] relates to Trypanosoma cruzi. Briefly: Antitrypanosomal activity against bloodstream trypomastigote stage of Trypanosoma cruzi Y infected in monkey LLC-MK2 cells assessed as reduction in parasite motility measured after 24 hrs by neubauer chamber method. The data set is classed as functional, organism-based. The following applies: LLC-MK2, 24 h. Put shortly: (§3)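 Y strain trypomastigotes from LLC-MK2 supernatants, 4x10^5/well, incubated 24 h at 37°C, 5% CO2 with five concentrations; viable parasites counted by motility in Neubauer chamber. Inhibition versus untreated cultures; IC50 by non-linear regression; benznidazole reference.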

Data set [6] deals with Trypanosoma cruzi. Briefly: Induction of apoptosis in bloodstream trypomastigote stage of Trypanosoma cruzi Y assessed as early apoptotic cells at 0.4 uM measured after 24 hrs by Annexin V-FITC/propidium iodide staining based flow cytometry (reference value: 8.25%). The data set is classed as functional. (In general: Flow cytometry measures light scatter and fluorescence of single cells or particles in a stream.)

The subject of data set [7] is Trypanosoma cruzi. Briefly: Synergistic antitrypanosomal activity against bloodstream trypomastigote stage of Trypanosoma cruzi Y infected in monkey LLC-MK2 cells measured after 24 hrs in presence of benznidazole. Type of data set: functional. Put shortly: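 Doubling dilutions of each drug alone or in fixed-ratio combinations tested on trypomastigotes by the 24 h motility assay; combination index by Chou-Talalay method and isobologram.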

The subject of data set [8] is Trypanosoma cruzi. Briefly: Potency index, ratio of benznidazole IC50 to compound IC50 for antitrypanosomal activity against bloodstream trypomastigote stage of Trypanosoma cruzi Y infected in monkey LLC-MK2 cells. The data set is classed as functional. The method, boiled down: as §3
Data set [9] is described as follows: Solubility of the compound in pH 5.5 sodium acetate buffer at 10 uM. The following applies: pH 5.5, 10 µM.
Data set [10] relates to Trypanosoma cruzi. Briefly: Induction of apoptosis in bloodstream trypomastigote stage of Trypanosoma cruzi Y assessed as late apoptotic cells at 0.4 uM measured after 24 hrs by Annexin V-FITC/propidium iodide staining based flow cytometry (reference value: 1.51%). The data set is classed as functional.
Data set [11] relates to Mus musculus. Briefly: Toxicity in Balb/c mouse infected with Trypanosoma cruzi Y trypomastigotes assessed as behavioral alteration at 25 mg/kg, po qd administered for 5 consecutive days starting from day 5 post infection. The data set is classed as organism-based. The conditions noted are these: in vivo. Put shortly:
as §2

Data set [12] deals with Trypanosoma cruzi. Briefly: Antitrypanosomal activity against bloodstream trypomastigote stage of Trypanosoma cruzi Y infected in Balb/c mouse macrophages assessed as reduction in number of infected cells measured after 3 days by hoeschst staining based confocal microscopic method. Type of data set: functional, organism-based. The method, boiled down:
(§4)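 BALB/c peritoneal macrophages (5x10^4/well) in DMEM/10% FBS, infected with trypomastigotes (10:1) for 2 h, washed, held 24 h, then treated 72 h (test at 8, 2, 0.5 µM; benznidazole 5 µM control). Formaldehyde-fixed, Hoechst-stained, imaged by confocal high-content microscopy for infected cells and amastigotes per 100 cells; six determinations; ANOVA with Bonferroni.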

Data set [13] concerns the target Cruzipain (Trypanosoma cruzi) (UniProt P25779). Briefly: Inhibition of recombinant Trypanosoma cruzi cruzain at 10 uM preincubated for 10 mins followed by Z-FR-AMC substrate addition measured for 5 mins at 12 secs time interval by […] relative to control. The method, boiled down: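 Cruzain 0.5 nM in 0.1 M sodium acetate pH 5.5, 1 mM beta-mercaptoethanol, 0.01% Triton X-100, 25 °C; 10 min preincubation, then Z-FR-AMC 2.5 µM (Km 1 µM). Fluorescence (ex 340, em 440) read continuously 5 min; initial rates versus DMSO control. Screens at 10 µM, two independent runs in triplicate; IC50 from at least seven concentrations, four-parameter fit, at least two curves.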

The test system of data set [14] is Trypanosoma cruzi. Briefly: Induction of apoptosis in bloodstream trypomastigote stage of Trypanosoma cruzi Y assessed as necrotic cells at 0.4 uM measured after 24 hrs by Annexin V-FITC/propidium iodide staining based flow cytometry (reference value: 0.5%). The data set is classed as functional.
The subject of data set [15] is Trypanosoma cruzi. Briefly: Antitrypanosomal activity against bloodstream trypomastigote stage of Trypanosoma cruzi Y infected in Balb/c mouse macrophages assessed as reduction in number of intracellular amastigotes measured after 3 days by hoeschst staining based confocal microscopic method. Type of data set: functional, organism-based. Put shortly:
as §4

A short description of data set [16]: Safety index, ratio of compound CC50 to gentian violet CC50 for cytotoxicity against mouse J774 cells. The data set is classed as cell-based. Put shortly:
as §1

Data set [17] has as its system Trypanosoma cruzi. Briefly: Antitrypanosomal activity against bloodstream trypomastigote stage of Trypanosoma cruzi Y infected in Balb/c mouse assessed as reduction in blood parasitaemia at 25 mg/kg, po qd administered for 5 consecutive days starting from day 5 post infection measured on day 12 post infection relative to control. Type of data set: functional. More on the design: scale not given: the % may be the effect or the level left. The method, boiled down: as §2

Data set [18] relates to Trypanosoma cruzi. Briefly: Antitrypanosomal activity against bloodstream trypomastigote stage of Trypanosoma cruzi Y assessed as induction of mitochondrial membrane potential loss at 0.4 to 0.8 uM measured after 24 hrs by Rho-123 staining based FACS analysis. The data set is classed as functional, organism-based. The method, boiled down: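 Trypomastigotes (1 x 10^7/mL) from LLC-MK2 culture supernatants, exposed 24 h at 37°C in DMEM with FBS; washed in PBS, stained 15 min with 5 µg/mL Rhodamine 123, washed, analysed immediately by flow cytometry; 10,000 events gated on trypomastigote region.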

A short description of data set [19]: Cytotoxicity against mouse J774 cells assessed as reduction in cell viability after 72 hrs by alamar blue assay. The data set is classed as cell-based. Put shortly:
as §1

Data set [20] concerns Trypanosoma cruzi. Briefly: Induction of apoptosis in bloodstream trypomastigote stage of Trypanosoma cruzi Y assessed as viable cells at 0.4 uM measured after 24 hrs by Annexin V-FITC/propidium iodide staining based flow cytometry (reference value: 89.73%). The data set is classed as functional.
Data set [21] relates to Trypanosoma cruzi. Briefly: Antitrypanosomal activity against bloodstream trypomastigote stage of Trypanosoma cruzi Y infected in Balb/c mouse assessed as reduction in blood parasitaemia at 100 mg/kg, po qd administered for 5 consecutive days starting from day 5 post infection measured on day 8 post infection relative to control. Type of data set: functional. Also on record: scale not given: the % may be the effect or the level left. The method, boiled down: as §2

Data set [22] deals with Trypanosoma cruzi. Briefly: Antitrypanosomal activity against bloodstream trypomastigote stage of Trypanosoma cruzi Y infected in Balb/c mouse macrophages assessed as reduction in number of infected cells at 0.5 uM measured after 3 days by hoeschst staining based confocal microscopic method. Type of data set: functional, organism-based. The following applies: 5 uM, in the assay text read “at 5 uM” for “at 0.5 uM”. Put shortly: as §4

The subject of data set [23] is Trypanosoma cruzi. Briefly: Antitrypanosomal activity against bloodstream trypomastigote stage of Trypanosoma cruzi Y infected in Balb/c mouse assessed as reduction in blood parasitaemia at 100 mg/kg, po qd administered for 5 consecutive days starting from day 5 post infection measured on day 12 post infection relative to control. The data set is classed as functional. More on the design: scale not given: the % may be the effect or the level left. Put shortly: as §2

Data set [24] deals with Trypanosoma cruzi. Briefly: Antitrypanosomal activity against bloodstream trypomastigote stage of Trypanosoma cruzi Y infected in Balb/c mouse assessed as protection against mouse mortality at 100 mg/kg, po qd administered for 5 consecutive days starting from day 5 post infection measured up to 30 days post treatment. The data set is classed as functional, organism-based. The method, boiled down:
as §2

For data set [25], the system named is Mus musculus. Briefly: Toxicity in Balb/c mouse infected with Trypanosoma cruzi Y trypomastigotes assessed as behavioral alteration at 100 mg/kg, po qd administered for 5 consecutive days starting from day 5 post infection. The data set is classed as organism-based. The following applies: in vivo. Put shortly: as §2
Data set [26] has as its system Trypanosoma cruzi. Briefly: Antitrypanosomal activity against bloodstream trypomastigote stage of Trypanosoma cruzi Y infected in Balb/c mouse macrophages assessed as reduction in number of intracellular amastigotes at 0.5 uM measured after 3 days by hoeschst staining based confocal microscopic method. The data set is classed as functional, organism-based. The following applies: 5 uM, in the assay text read “at 5 uM” for “at 0.5 uM”. The method, boiled down: as §4

The source made the active and inactive calls. The calls are words filed in the database; no cut-off is given here.

Sequence of Cruzipain (Trypanosoma cruzi) (P25779 123-467 limits assumed): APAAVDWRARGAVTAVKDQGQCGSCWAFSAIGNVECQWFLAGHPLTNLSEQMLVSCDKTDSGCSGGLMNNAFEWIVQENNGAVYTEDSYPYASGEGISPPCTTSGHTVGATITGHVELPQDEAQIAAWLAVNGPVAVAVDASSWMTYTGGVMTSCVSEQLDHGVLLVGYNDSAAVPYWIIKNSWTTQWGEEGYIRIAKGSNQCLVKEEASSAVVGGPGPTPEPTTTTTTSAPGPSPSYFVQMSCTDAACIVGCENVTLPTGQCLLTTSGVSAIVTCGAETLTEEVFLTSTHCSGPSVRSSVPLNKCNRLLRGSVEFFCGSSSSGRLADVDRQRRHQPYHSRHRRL

In general, CC50 refers to the concentration giving 50% cytotoxicity. As a reminder, the IC50 is the midpoint of a concentration-inhibition curve. The term inhibition denotes the drop in the measured response relative to a control, in per cent. As to `C/C(=N\Nc1nc(-c2ccccn2)cs1)c1ccc(Cl)c(Cl)c1`, the results for the selectivity ratio in data set [1] and in [16] were 7 and 22, respectively. Moreover, the outcome in [2] and in data set [18] was Active. For the same compound, the Activity was 54.6% in [3]; 18.05% in data set [6]; 7.13% in data set [10]; “Non-Toxic” in data set [11]; “Dose-dependent effect” in [12]; 0.19% in [14]. The Activity result in data set [15] is “Dose-dependent effect”; in data set [17] it was 64.1%; in data set [20], 74.62%. Moreover, the CC50 at 72 h in data set [4] came out at 10.2 µM; in data set [19], 10.1 µM. Also, the IC50 in data set [5] was 0.37 µM. Also, the CI in data set [7] was 0.37. In addition, in data set [8], the “Ratio IC50” value is recorded as 28. In addition, in [9], the solubility entry is reported as “Soluble”. Further, in [13], the inhibition was 17%.
With `O=C(Cn1ccnc1[N+](=O)[O-])NCc1ccccc1` [BENZNIDAZOLE], the Activity is given as greater than 99% in [21], greater than 99% in data set [23] and “Non-Toxic” in [25]. Moreover, the result in [22], in [24] and in [26] was Active. For the same compound, the CC50 at 72 h in data set [4] and in [19] was greater than 50 µM in each case. Moreover, the IC50 in [5] came out at 10.6 µM.
